GPR7 antagonist – blocks human GPR7 receptor signaling; P48145; GPR7-expressing cells, fluorescence antagonist assay; inhibition, % at 4.4 µM; 1.1% of 290,000 active; AID 1861; in the data active = inhibition above about 16%, passing the limit was not always enough;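 also: cells stimulated with the agonist NPW; 0% = agonist with vehicle and 100% = vehicle without agonist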
Target sequence (P48145 whole entry, looked up): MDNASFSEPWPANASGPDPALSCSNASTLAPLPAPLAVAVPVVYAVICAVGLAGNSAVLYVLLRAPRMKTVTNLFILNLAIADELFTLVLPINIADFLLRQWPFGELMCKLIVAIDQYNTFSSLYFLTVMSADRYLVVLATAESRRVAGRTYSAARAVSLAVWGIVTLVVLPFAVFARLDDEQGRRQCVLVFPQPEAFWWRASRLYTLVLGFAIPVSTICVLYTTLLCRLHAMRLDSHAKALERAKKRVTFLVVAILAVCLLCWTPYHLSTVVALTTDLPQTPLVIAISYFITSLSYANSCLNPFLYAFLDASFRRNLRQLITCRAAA
OX1R antag-1 – antagonists of human orexin 1 receptor (OX1R); O43613; inhibition, % at 6.6 µM; 1.8% of 330,000 active; OX1R-expressing cells, FRET antagonist read-out; in the data active = inhibition mostly above about 38%, no sharp cut-off; inactive = mostly below about 40%;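 also: 0% = agonist challenge alone and 100% = reference antagonist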
GalR3 antag – blocks the human galanin receptor 3 | HEK293 GalR3-CNG cAMP membrane potential fluorescence; galR3 body fused to GalR1 C-terminus | 0.44% of 360,000 active | O60755 | inhibition, % at 3 µM;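 active = inhibition above the screen-wide average plus 3 SD, cut at about 13% in these data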;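 also: forskolin and galanin both at EC90 stimulate the cells; cAMP rise reported by CNG channel membrane potential dye signal; 0% = forskolin plus galanin with DMSO and 100% = forskolin alone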
Target sequence (O60755 1-299 limits assumed): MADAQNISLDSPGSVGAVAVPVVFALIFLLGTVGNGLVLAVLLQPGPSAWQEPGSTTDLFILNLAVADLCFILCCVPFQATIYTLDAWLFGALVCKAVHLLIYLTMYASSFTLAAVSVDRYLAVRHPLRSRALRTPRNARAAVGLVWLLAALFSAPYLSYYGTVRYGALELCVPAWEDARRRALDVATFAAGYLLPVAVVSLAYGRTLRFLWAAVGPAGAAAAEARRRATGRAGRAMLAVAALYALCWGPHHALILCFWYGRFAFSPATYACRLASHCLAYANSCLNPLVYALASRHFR
CHO parental Ca – counter-screen for OX1R antagonists: effect in parental CHO cells; 0.63% of 330,000 active; inhibition, % at 5.6 µM; parental CHO-K1, ATP-induced calcium, Fluo-8 fluorescence;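 active = inhibition above that plate's mean sample inhibition plus 3 SD, cut at about 26% in these data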;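 also: 0% = ATP-challenged DMSO wells and 100% = DMSO wells without ATP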
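Assay system – parental CHO cells · Reagent – ATP stimulus · Detection – intracellular calcium via Fluo-8 no-wash fluorescent dye · Evaluation – percent inhibition of ATP-evoked calcium rise, normalized to controls · Controls – ATP wells versus no-ATP DMSO wells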
OX1R antag-2 – antagonists of human orexin 1 receptor. O43613. CHO/OX1R cells, Fluo-8 calcium fluorescence, orexin A. inhibition, % at 5 µM. 0.43% of 330,000 active. AID 434989;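 active = inhibition above its plate's threshold, mean inhibition of all tested compounds on the plate plus 3 SD, cut at about 37% in these data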;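 also: 0% = orexin A challenge wells and 100% = SB-334867-A antagonist wells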
Starred values were filed as active, the others as inactive; x = no result shown. Hits are enriched below; roughly 3.1% of the tested compounds scored in any of these assays.

SMILES	GPR7 antagonist	OX1R antag-1	GalR3 antag	CHO parental Ca	OX1R antag-2
COC(=O)c1cc2c(c3c4ccccc4n(S(=O)(=O)c4ccc(OC)cc4)c13)C(=O)N(Cc1ccc(N(C)C)cc1)C2	x	x	-1.4	x	x
CC(Cc1cccs1)NC(=O)Nc1ccc(Cl)cc1 (centres undefined)	-5.0	25.3	-2.5	-0.4	-0.2
Cc1cc(C(=O)O)c2ccccc2n1	3.0	-5.0	1.4	-6.3	-13.2
FC(F)(F)Oc1ccccc1C(c1nnnn1-c1ccc2c(c1)OCCO2)N1CCN(C/C=C/c2ccccc2)CC1 (centres undefined)	x	x	-1.7	x	x
CCCc1ccc(-c2cc(NC(=O)Cc3c(C)[nH]c4ccccc34)ccc2N(C)c2cccnc2)cc1	x	x	-2.5	x	x
CCC1(C)OC(=O)N2CCc3c(C)[nH]c4c(C)ccc(c34)C21C (centres undefined)	17.8*	5.0	x	-10.0	-9.7
CCn1c(/C=C/c2ccccc2)nc2ccccc21	-12.7	47.6*	-7.4	-28.8	-10.8
Brc1ccc2nc(-c3ccc(CN4CCC5(CC4)CNc4ccccc45)cc3)c(-c3ccccc3)nc2c1	x	x	-6.7	x	x
N#C/C(=C/c1ccco1)C(N)=S	2.1	17.6	4.5	-7.8	-9.1
C=CCn1c(C(C)NC(=O)CCC)nc2ccccc21 (centres undefined)	19.8*	10.0	-5.4	4.4	-1.4
Cc1nc2ccccc2cc1OCc1ccccc1	-2.8	27.3	-5.6	37.0*	7.4
CC1=CCC(/C=N\Nc2nnc3c(n2)[nH]c2ccccc23)CC1 (centres undefined)	0.9	55.4*	x	-6.3	-11.9
CCCn1c(=O)c2sccc2n2c(CCCC(=O)NCC3CCCO3)nnc12 (centres undefined)	-2.0	16.7	-5.5	-9.3	4.7
C/C(=N\NC(=O)c1ccc(-c2ccccc2)cc1)C1C(=O)c2ccccc2C1=O	1.2	64.5	-5.1	8.0	-9.1
Cc1csc(NC(=O)CSc2nncn2C)n1	-4.1	23.0	0.7	4.3	-16.0
O=c1oc2ccccc2c(O)c1/C=N/c1ncccn1	x	46.6	-1.1	-6.0	-6.4
Oc1ccc(C23CCCC2C2(CCCC2)c2ccc(O)cc2O3)c(O)c1 (centres undefined)	x	8.0	-7.6	75.1*	110.2*
COc1cccc(CN(C)C(=O)c2cccc(S(=O)(=O)N3CCN(c4ccc(F)cc4)CC3)c2)c1OC	x	35.6	-4.5	35.4*	13.3
C=CCCCN(Cc1ccccc1)S(=O)(=O)c1ccccc1Br	x	20.9	-6.6	44.0*	27.3
COc1ccc(OC)c(NC(=O)c2ccc(-c3cccs3)cc2)c1	5.4	55.1*	-2.9	-15.9	-11.2
CCCCn1c(N)c(N(CCC(C)C)C(=O)COC(=O)c2ccc([N+](=O)[O-])s2)c(=O)[nH]c1=O	x	35.2*	-3.4	-12.4	-12.0
COc1ccc(N(C)S(=O)(=O)c2cccc(C(=O)NC3CCCCCC3)c2)cc1	42.7*	18.9	-4.1	-19.5	-29.3
O=C(C1CCN(S(=O)(=O)N2CCC3(CC2)OCCO3)CC1)N1CCN(Cc2ccccc2)CC1	21.3*	7.8	0.3	-9.7	-14.3
Cc1ccc(S(=O)(=O)N2CCOCC2)c2nsnc12	0.7	41.4*	-4.6	-10.6	-1.2
NC(=O)c1ccc(-c2ccc(N3C(c4ccsc4)=Cc4ccc(F)cc4C3CC(=O)c3ccco3)cc2)cc1 (centres undefined)	x	x	-6.3	x	x
SMILES	GPR7 antagonist	OX1R antag-1	GalR3 antag	CHO parental Ca	OX1R antag-2
CC12CCC(C(=O)NCCCN3CCOCC3)(OC1=O)C2(C)C (centres undefined)	-0.9	7.0	-1.5	-3.0	-12.9
CN(C(=O)[C@@H](Cc1ccccc1)NC(=O)[C@H]1O[C@@H](n2ccc(=O)[nH]c2=O)[C@H](O)[C@@H]1O)C1CCCCC1	x	x	-7.7	x	x
CCCN(CCC)CCNC(=O)C1CCN(S(=O)(=O)c2cccc3nsnc23)CC1	-10.2	42.9*	-6.8	-4.9	-6.0
CCN(C(=O)CN1C(=O)c2ccc([N+](=O)[O-])cc2C1=O)C1CCCCC1	-5.0	56.3*	-0.7	-4.5	-11.9
COc1cc(NC(=O)[C@@H]2O[C@H](CO)[C@@H](O)[C@H]2O)cc(OC)c1OC	x	x	-5.9	x	x
Cc1nccn1CCCNC(=O)c1nc(Cn2cc([N+](=O)[O-])cn2)no1	-2.6	12.3	12.7*	-0.3	5.9
CCCCC(C(=O)NC(C)c1ccccc1)C(=O)NC(C)c1ccccc1 (centres undefined)	-15.2	57.1*	-8.0	-15.8	12.6
Cc1nn(C)c(C)c1NC(=O)Nc1ccc(Cl)c(Cl)c1	5.3	25.6	-5.7	43.6*	20.1
Cc1cccc(C)c1N1C(=O)c2ccccc2NC(=O)C1C(=O)NCC(C)C (centres undefined)	x	x	-8.2	x	x
O=[N+]([O-])c1c(NCCO)cc(N2CCCCCC2)c2nonc12	-1.1	42.3	-9.2	-6.8	-17.7
COC(=O)C1CCN(C2CN(Cc3cn(Cc4ccc(C(F)(F)F)cc4)nn3)S(=O)(=O)C2)CC1 (centres undefined)	x	x	-5.4	x	x
O=C1CS/C(=N/N=C/c2ccc(OS(=O)(=O)c3ccccc3)cc2)N1	-1.2	70.5*	-2.9	0.7	0.0
COc1ccc(C(=O)N2CCC(c3ccccc3)CC2)c(OC)c1OC	20.4*	27.2	1.0	-15.1	-11.1
COC(=O)c1ccc2nc(C3CCCCC3)c(Cc3ccccc3OC)n2c1	x	x	-6.5	x	x
O=c1[nH][nH]c2c1[C@H](c1ccc(Cl)cc1)O[C@H](C1CC1)C2	x	x	-0.5	x	x
COc1ccc(Sc2cccc3c2S(=O)(=O)N(C2CC2)C[C@@H](COCc2ccccc2)O3)cc1OC	x	x	0.2	x	x
CCC(C)n1c(=N)c(C#N)cc2c(=O)n3cc(C)ccc3nc21 (centres undefined)	-12.6	9.4	1.1	5.9	-9.9
COc1ccc(C2CC(=O)C(c3ccccc3OC)=CN2Cc2ccccc2)cc1 (centres undefined)	x	x	-4.2	x	x
COc1cccc2sc3cc(C#Cc4ccccn4)ccc3c(=O)c12	x	62.7*	-5.8	-29.0	24.7
CC(NC(=S)Nc1ccc(OC(F)F)c(Cl)c1)C(C)(C)C (centres undefined)	11.2	24.4	-5.5	34.3*	37.8*
O=C(CSc1nnc(-c2c[nH]c3ccccc23)o1)N(Cc1ccccc1)c1ccc(F)cc1	2.3	51.6*	x	16.9	14.1
O=c1oc2ccccc2cc1-c1cn2cccnc2n1	7.1	66.3*	-2.1	-3.7	-11.0
CCCOc1c(Br)cc(C(=O)OCc2cc(=O)n3ccsc3n2)cc1OC	x	x	-7.8	x	x
Cc1ccccc1CSCCNC(=O)CSCc1ccc([N+](=O)[O-])cc1	9.5	15.9	-7.1	1.3	-3.9
COc1cc(CNC(=O)Nc2cccn3nc(COCCO)nc23)cc(OC)c1OC	x	x	-6.3	x	x
C#CCOCCOCCOCCNc1nc(N2CCN(C(=O)CCCCCCCCCCNC(=O)[C@H](CCCCN)n3cc(C[C@@H](C)CC)nn3)CC2)nc(N2CCN(C(=O)CCCCCCCCCCNC(=O)[C@H](CCCCN)n3cc(C[C@@H](C)CC)nn3)CC2)n1	x	-9.3	x	100.9*	33.5
CCSc1nnc(NC(=O)c2ccc(Br)s2)s1	-11.4	9.3	-5.2	0.4	1.3
COc1ccc(/C=N/NC(=O)c2cc3c(OC)ccc(OC)c3[nH]2)cc1O	15.8	61.9*	2.5	-14.2	-9.3

Bioassay records: PubChem, The Scripps Research Institute Molecular Screening Center
